Assay results: ChEMBL document CHEMBL1159390, “Plakortides M and N, bioactive polyketide endoperoxides from the Caribbean marine sponge Plakortis halichondrioides” (J Nat Prod, 2003)
Active and inactive are the calls of the source. The calls are words filed in the database; no cut-off is given here.

Legend:
[1] = system: Mycobacterium tuberculosis; assay: Antitubercular activity against Mycobacterium tuberculosis H37Rv at 6.25 ug/mL; assay type: functional, organism-based
Plasmodium falciparum = assay: Antimalarial activity against Plasmodium falciparum; assay type: functional, organism-based
IGROV-1 = assay: Cytotoxicity against human IGROV1 cells; assay type: functional, cell-based
Outline: (§1)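 Tested in the NCI in vitro antitumor screen of 60 human tumour cell lines, after a prior NCI three-cell-line, one-dose primary anticancer assay.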

OVCAR-3 = assay: Cytotoxicity against human OVCAR-3 cells; assay type: functional, cell-based; outline: as §1
SF-539 = assay: Cytotoxicity against human SF539 cells; assay type: functional, cell-based; outline: as §1
U-251 = assay: Cytotoxicity against human U251 cells; assay type: functional, cell-based; outline: as §1
T47D = assay: Cytotoxicity against human T47D cells; assay type: functional, cell-based; outline: as §1
DU-145 = assay: Cytotoxicity against human DU145 cells; assay type: functional, cell-based; outline: as §1
ACHN = assay: Cytotoxicity against human ACHN cells; assay type: functional, cell-based; outline: as §1
HOP-62 = assay: Cytotoxicity against human HOP62 cells; assay type: functional, cell-based; outline: as §1
M14 = assay: Cytotoxicity against human M14 cells; assay type: functional, cell-based; outline: as §1
786-0 = assay: Cytotoxicity against human 786-0 cells; assay type: functional, cell-based; outline: as §1
NCI/ADR-RES = assay: Cytotoxicity against human NCI/ADR-RES cells; assay type: functional, cell-based; outline: as §1
PC-3 = assay: Cytotoxicity against human PC3 cells; assay type: functional, cell-based; outline: as §1
SK-OV-3 = assay: Cytotoxicity against human SKOV3 cells; assay type: functional, cell-based; outline: as §1
LOX IMVI = assay: Cytotoxicity against human LOXIMVI cells; assay type: functional, cell-based; outline: as §1
CCRF-CEM = assay: Cytotoxicity against human CCRF-CEM cells; assay type: functional, cell-based; outline: as §1
[2] = Cytotoxicity against human […] cells; assay type: functional, cell-based; outline: as §1
A549 = assay: Cytotoxicity against human A549 cells; assay type: functional, cell-based; outline: as §1
HCT-116 = assay: Cytotoxicity against human HCT116 cells; assay type: functional, cell-based; outline: as §1
SK-MEL-2 = assay: Cytotoxicity against human SK-MEL-2 cells; assay type: functional, cell-based; outline: as §1
SR = assay: Cytotoxicity against human SR cells; assay type: functional, cell-based; outline: as §1
HT-29 = assay: Cytotoxicity against human HT-29 cells; assay type: functional, cell-based; outline: as §1
NCI-H460 = assay: Cytotoxicity against human NCI-H460 cells; assay type: functional, cell-based; outline: as §1
MCF7 = assay: Cytotoxicity against human MCF7 cells; assay type: functional, cell-based; outline: as §1
SF-295 = assay: Cytotoxicity against human SF295 cells; assay type: functional, cell-based; outline: as §1
COLO 205 = assay: Cytotoxicity against human COLO205 cells; assay type: functional, cell-based; outline: as §1
UO-31 = assay: Cytotoxicity against human UO31 cells; assay type: functional, cell-based; outline: as §1

Compound	Activity [1]	IC50 (IGROV-1)	IC50 (OVCAR-3)	IC50 (SF-539)	IC50 (U-251)	IC50 (T47D)	IC50 (DU-145)	IC50 (ACHN)	IC50 (HOP-62)	IC50 (M14)	IC50 (786-0)	IC50 (NCI/ADR-RES)	IC50 (PC-3)	IC50 (SK-OV-3)	IC50 (LOX IMVI)	IC50 (CCRF-CEM)	IC50 [2]	IC50 (A549)	IC50 (HCT-116)	IC50 (SK-MEL-2)	also measured
CC/C=C/[C@H](CC)C/C(=C/[C@@]1(CC)C[C@H](CC)[C@H](CC(=O)OC)OO1)CC	inactive	–	–	–	–	–	–	–	–	–	–	–	–	–	–	–	–	–	–	–	IC50 (Plasmodium falciparum): ≥ 50 µg/mL
CC/C=C/[C@H](CC)C/C=C/[C@@]1(CC)C[C@H](CC)[C@H](CC(=O)OC)OO1	inactive	–	–	–	–	–	–	–	–	–	–	–	–	–	–	–	–	–	–	–	–
CC/C=C/[C@H](CC)C/C=C/[C@@]1(CC)C[C@H](CC)[C@H](CC(=O)O)OO1 [PLAKORTIDE M]	–	600 nM	2000 nM	1800 nM	1700 nM	2200 nM	1900 nM	1700 nM	1600 nM	6800 nM	1600 nM	1800 nM	1600 nM	1300 nM	500 nM	200 nM	1300 nM	1800 nM	2000 nM	11100 nM	IC50 (SR): 400 nM; IC50 (HT-29): 1400 nM; IC50 (NCI-H460): 1800 nM; IC50 (MCF7): 2900 nM; IC50 (SF-295): 1800 nM; IC50 (COLO 205): 1500 nM; IC50 (UO-31): 1400 nM
CC/C=C/[C@H](CC)C/C(=C/[C@@]1(CC)C[C@H](CC)[C@H](CC(=O)O)OO1)CC [PLAKORTIDE N]	–	60 nM	1100 nM	1500 nM	500 nM	1300 nM	400 nM	200 nM	900 nM	1600 nM	1300 nM	400 nM	300 nM	1900 nM	30 nM	100 nM	< 10 nM	100 nM	400 nM	1700 nM	IC50 (SR): 100 nM; IC50 (HT-29): 500 nM; IC50 (NCI-H460): 200 nM; IC50 (MCF7): 1800 nM; IC50 (SF-295): 300 nM; IC50 (COLO 205): 1300 nM; IC50 (UO-31): 10 nM
